ChEMBL document CHEMBL1127337, “1-((7,7-Dimethyl-2(S)-(2(S)-amino-4-(methylsulfonyl)butyramido)bicyclo [2.2.1]-heptan-1(S)-yl)methyl)sulfonyl)-4-(2-methylphenyl)piperaz ine (L-368,899): an orally bioavailable, non-peptide oxytocin antagonist with potential utility for managing preterm labor” (J Med Chem, 1994)
Activity calls are given as the source filed them. The calls are words filed in the database; no cut-off is given here.

Tests used:
Oxytocin receptor [1] = target: T1, Oxytocin receptor (Rattus norvegicus, UniProt P70536); assay: Displacement of [3H]OT from binding to oxytocin receptor of rat uterus
T1 sequence (P70536 whole entry): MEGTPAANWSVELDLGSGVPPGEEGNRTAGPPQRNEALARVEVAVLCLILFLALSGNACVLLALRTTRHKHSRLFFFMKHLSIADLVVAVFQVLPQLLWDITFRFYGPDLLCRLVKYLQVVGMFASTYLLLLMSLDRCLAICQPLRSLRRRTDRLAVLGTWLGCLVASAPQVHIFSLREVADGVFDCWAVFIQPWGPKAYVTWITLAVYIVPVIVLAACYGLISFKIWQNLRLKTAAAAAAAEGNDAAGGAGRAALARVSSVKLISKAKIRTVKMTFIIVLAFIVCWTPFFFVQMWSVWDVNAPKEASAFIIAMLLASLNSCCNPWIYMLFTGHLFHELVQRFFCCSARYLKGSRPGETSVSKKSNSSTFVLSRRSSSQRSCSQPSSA
Summary of the method: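 Competition binding against [3H]OT on uterine tissue from pregnant rats (day 22-23 of gestation) or DES-pretreated rats. IC50 is the molar concentration giving 50% displacement of radioligand.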

Vasopressin V1a receptor = Vasopressin V1a receptor (Rattus norvegicus, UniProt P30560); assay: Displacement of [3H]AVP from binding to arginine vasopressin 1a (V1a) […] of rat liver
Summary of the method: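 Competition binding against [3H]AVP on liver from male rats (V1a site). IC50 is the molar concentration giving 50% radioligand displacement.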

[2] = Aqueous solubilities were determined by dissolving an crystalline hemisulfate and […] salts, respectively in water and adding acetate to pH 5.0, concentrations are expressed in free base equivalents.; type: ADME; settings: water adjusted with acetate, read-out: S
Summary of the method: (§1)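 Crystalline hemisulfate or dihydrochloride salt dissolved in water, then acetate added to pH 5.0 to measure aqueous solubility.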

Vasopressin V2 receptor = Vasopressin V2 receptor (Rattus norvegicus, UniProt Q00788); assay: Displacement of [3H]-AVP from binding to Vasopressin receptor V2 of rat kidney
Summary of the method: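 [3H]AVP competition binding on kidney medulla from male rats (V2 site). IC50 is the molar concentration displacing 50% of radioligand.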

Rattus norvegicus [3] = assay: in vivo dose given intravenously (iv) that reduces by 50% the contractile response of the in situ rat uterus to exogenous OT; type: functional
Summary of the method: (§2)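 Anesthetized DES-pretreated rats set up for isometric recording of in situ uterine contraction; OT 1 µg/kg iv every 35 min, third response taken as 100%. Antagonist infused iv over 10 min in saline, saline with 2% DMSO, or 15% DMSO plus 15% emulphor. AD50 is the dose cutting the response to the fourth OT injection by 50% relative to vehicle-treated rats.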

Rattus norvegicus [4] = assay: In vivo dose given intraduodenally (id) that reduces by 50% the contractile response of the in situ rat uterus to exogenous OT; ca.20; type: functional
Summary of the method: (§3)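 Uterine contraction recorded isometrically in situ in anesthetized DES-pretreated rats; OT 1 µg/kg iv at 35-min intervals, third response set as 100%. Antagonist injected intraduodenally as a suspension in saline with 1% methocel. AD50 is the dose lowering the response to the fourth OT injection by 50% against the vehicle group.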

[5] = Aqueous solubilities were determined by dissolving an crystalline hemisulfate and […] salts, respectively in water and adding acetate to pH 5.0, concentrations are expressed in free base equivalents; type: ADME; settings: water adjusted with acetate, read-out: S; summary of the method: as §1
Rattus norvegicus [6] = assay: In vivo dose given intraduodenally (id) that reduces by 50% the contractile response of the in situ rat uterus to exogenous OT; NA=Inactive at 3.0 mg/Kg; type: functional, organism-based; summary of the method: as §3
Rattus norvegicus [7] = assay: In vivo dose given intravenously (iv) that reduces by 50% the contractile response of the in situ rat uterus to exogenous OT; type: functional; summary of the method: as §2
Rattus norvegicus [8] = assay: In vivo dose given intraduodenally (id) that reduces by 50% the contractile response of the in situ rat uterus to exogenous OT; NA=Inactive at 1.0; type: functional, organism-based; summary of the method: as §3
Oxytocin receptor [9] = target: T1, Oxytocin receptor; assay: In vitro antagonism of OT-induced uterine contractions, against rat uterus by measuring pA2 value which refers to the negative logarithm of the molar concentration; type: functional, tissue-based; settings: read-out: pA2 (converted)
Summary of the method: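 Uteri isolated from diethylstilbestrol-pretreated rats; contractions evoked by oxytocin. pA2 = negative log of molar antagonist concentration giving a 2-fold rightward shift of the oxytocin dose-response curve (dose ratio 2), derived by Schild analysis.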

Rattus norvegicus [10] = assay: In vivo dose given intraduodenally (id) that reduces by 50% the contractile response of the in situ rat uterus to exogenous OT; type: functional; summary of the method: as §3
Rattus norvegicus [11] = assay: AD50 value which refers to the dose given intravenously (iv) that reduces by 50% the contractile response of the in situ rat uterus to exogenous OT was determined for the compound in vivo; type: functional; summary of the method: as §2
Oxytocin receptor [12] = target: T1, Oxytocin receptor; assay: In vitro antagonism of OT-induced uterine contractions, against rat uterus by measuring pA2 value; type: functional, tissue-based; settings: read-out: pA2 (converted)
Summary of the method: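 Uteri isolated from DES-pretreated rats and contracted with OT. pA2 is the negative log molar antagonist concentration giving a 2-fold rightward shift of the OT dose-response curve (dose ratio 2), derived from Schild plots.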

Rattus norvegicus [13] = assay: In vivo dose given intraduodenally (id) that reduces by 50% the contractile response of the in situ rat uterus to exogenous OT; ca.2; type: functional; summary of the method: as §3

Chain of Vasopressin V2 receptor (Q00788 whole entry): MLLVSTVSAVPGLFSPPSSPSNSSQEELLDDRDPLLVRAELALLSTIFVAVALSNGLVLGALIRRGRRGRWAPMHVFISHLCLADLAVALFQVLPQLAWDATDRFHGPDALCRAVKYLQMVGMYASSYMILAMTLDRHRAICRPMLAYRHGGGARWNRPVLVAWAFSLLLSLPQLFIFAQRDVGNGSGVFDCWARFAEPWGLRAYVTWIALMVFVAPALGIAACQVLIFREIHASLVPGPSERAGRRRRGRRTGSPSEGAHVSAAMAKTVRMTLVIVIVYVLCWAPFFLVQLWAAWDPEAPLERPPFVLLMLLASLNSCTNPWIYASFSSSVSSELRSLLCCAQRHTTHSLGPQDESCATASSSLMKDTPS
Chain of Vasopressin V1a receptor (P30560 whole entry): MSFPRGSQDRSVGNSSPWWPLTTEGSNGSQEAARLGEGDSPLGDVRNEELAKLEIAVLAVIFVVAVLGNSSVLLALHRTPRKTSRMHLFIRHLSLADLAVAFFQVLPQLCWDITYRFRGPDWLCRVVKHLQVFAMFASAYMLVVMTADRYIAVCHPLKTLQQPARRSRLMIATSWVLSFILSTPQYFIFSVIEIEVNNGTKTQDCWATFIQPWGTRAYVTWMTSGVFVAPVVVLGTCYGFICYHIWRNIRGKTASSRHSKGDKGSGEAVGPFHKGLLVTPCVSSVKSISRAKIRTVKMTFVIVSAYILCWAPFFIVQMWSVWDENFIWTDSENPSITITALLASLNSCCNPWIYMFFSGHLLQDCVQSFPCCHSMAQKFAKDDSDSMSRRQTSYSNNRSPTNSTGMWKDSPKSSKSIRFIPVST

Compound | IC50 (Oxytocin receptor [1]) | IC50 (Vasopressin V1a receptor) | solubility [2] | IC50 (Vasopressin V2 receptor) | AD50 (Rattus norvegicus [3]) | AD50 (Rattus norvegicus [4]) | solubility [5] | AD50 (Rattus norvegicus [6]) | AD50 (Rattus norvegicus [7]) | AD50 (Rattus norvegicus [8]) | Kb (Oxytocin receptor [9]) | AD50 (Rattus norvegicus [10]) | AD50 (Rattus norvegicus [11]) | Kb (Oxytocin receptor [12]) | AD50 (Rattus norvegicus [13])
CC1(C)C2CC[C@@]1(CS(=O)(=O)N1CCC3(CCc4ccccc43)CC1)[C@@H](NC(=O)[C@@H](N)CCS(C)(=O)=O)C2 | 12 nM | 890 nM | 1500 µg/mL | 2400 nM | 0.84 mg/kg | 20 mg/kg | – | – | – | – | – | – | – | – | –
CCN(CC)[C@@H](CCS(C)(=O)=O)C(=O)N[C@H]1CC2CC[C@]1(CS(=O)(=O)N1CCN(c3ccccc3C)CC1)C2(C)C | 18 nM | 1300 nM | – | 310 nM | – | – | 230 µg/mL | – | – | – | – | – | – | – | –
Cc1ccccc1N1CCN(S(=O)(=O)C[C@]23CCC(C[C@@H]2NC(=O)[C@H](CCS(C)(=O)=O)N(CCO)CCO)C3(C)C)CC1 | 2.8 nM | 650 nM | 190 µg/mL | 240 nM | – | – | – | inactive | 0.087 mg/kg | – | – | – | – | – | –
Cc1ccccc1N1CCN(S(=O)(=O)C[C@]23CCC(C[C@@H]2NC(=O)[C@H](CCS(C)(=O)=O)NC2CCNCC2)C3(C)C)CC1 | 1.3 nM | 220 nM | – | 130 nM | – | – | 3000 µg/mL | – | 0.021 mg/kg | inactive | – | – | – | – | –
Cc1ccccc1N1CCN(S(=O)(=O)C[C@]23CCC(C[C@@H]2NC(=O)[C@H](CCS(C)(=O)=O)NC2CCCCC2)C3(C)C)CC1 | 15 nM | 600 nM | – | 230 nM | – | – | – | – | – | – | – | – | – | – | –
CN[C@@H](CCS(C)(=O)=O)C(=O)N[C@H]1CC2CC[C@]1(CS(=O)(=O)N1CCN(c3ccccc3C)CC1)C2(C)C | 9.2 nM | 320 nM | – | 350 nM | – | – | – | – | – | – | – | – | – | – | –
Cc1ccccc1N1CCN(S(=O)(=O)C[C@]23CCC(C[C@@H]2NC(=O)[C@@H](N)CCS(C)(=O)=O)C3(C)C)CC1 | 8.9 nM | 370 nM | – | 570 nM | – | – | 3700 µg/mL | – | 0.35 mg/kg | – | 1.26 nM | 7 mg/kg | – | – | –
Cc1ccccc1N1CCN(S(=O)(=O)C[C@]23CCC(C[C@@H]2NC(=O)[C@H](CCS(C)(=O)=O)NC2CCS(=O)(=O)CC2)C3(C)C)CC1 | 1.4 nM | 440 nM | – | 160 nM | – | – | < 300 µg/mL | – | – | inactive | – | – | 0.031 mg/kg | – | –
Cc1ccccc1N1CCN(S(=O)(=O)C[C@]23CCC(C[C@@H]2NC(=O)[C@H](CCS(C)(=O)=O)NC2CCOCC2)C3(C)C)CC1 | 2.4 nM | 680 nM | – | 270 nM | – | – | 360 µg/mL | – | 0.045 mg/kg | – | – | 1.4 mg/kg | – | – | –
Cc1ccccc1N1CCN(S(=O)(=O)C[C@]23CCC(C[C@@H]2NC(=O)[C@H](CCS(C)(=O)=O)N(C)C)C3(C)C)CC1 | 4.9 nM | 360 nM | – | 290 nM | – | – | 3100 µg/mL | – | 0.13 mg/kg | – | – | 2.6 mg/kg | – | 1 nM | –
CC1(C)C2CC[C@@]1(CS(=O)(=O)N1CCC3(CCc4ccccc43)CC1)[C@@H](NC(=O)[C@@H](N)CCC(N)=O)C2 | 12 nM | 2300 nM | – | 5100 nM | – | – | – | – | – | – | – | >30 mg/kg | – | – | 2 mg/kg
